SMILES strings stand for the structures.

One data set concerns RAW264.7. Put plainly: Antiinflammatory action in mouse RAW264.7 cells assessed as inhibition of LPS-induced nitric oxide production treated 30 mins before LPS challenge measured after 24 hrs by griess reaction.
Conditions: not given
The data set is classed as functional, cell-based. An outline of the steps:
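RAW264.7 macrophages seeded at 2 × 10^5 cells/well, pretreated 30 min with samples over 0.1–50.0 μM, then stimulated with LPS 1 μg/mL for 24 h. NO quantified as nitrite in culture supernatant using Griess reagent; IC50 derived.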
In general terms: Griess reagent forms a coloured azo dye with nitrite.
For orientation: IC50 means the midpoint of a concentration-inhibition curve. `C=C1C(=O)O[C@H]2C[C@@H](C)[C@@H]3CCC(=O)[C@@]3(C)[C@@H](O)[C@H]12` [CARPESIOLIN]: the IC50 came out at 8.4 µM. As to `C=C1C(=O)O[C@H]2C[C@@H](C)[C@@H]3[C@H](OC)CC(=O)[C@@]3(C)[C@@H](O)[C@H]12`, the IC50 came to 5.1 µM. Still for that read-out and setting: the result for `C=C1C(=O)O[C@H]2C=C(C)[C@H]3CC[C@](C)(O)[C@@H]3C[C@H]12` reads 6.3 µM; that for `C=C1C(=O)O[C@H]2C[C@@](C)(O)C3=CC[C@](C)(O)[C@@H]3C[C@H]12` [GUAIANOLIDE], 26.8 µM; that for `C=C1C(=O)O[C@H]2C[C@@H](C)[C@@H]3C=CC(=O)[C@@]3(C)C[C@H]12` [AROMATICIN], 8.2 µM. Still for that read-out and setting: as for `C=C1C(=O)O[C@H]2C[C@@H](C)[C@@H]3[C@@H](OC)CC(=O)[C@@]3(C)[C@@H](OC(C)=O)[C@H]12`, the figure is 1.5 µM; as for `C=C1C(=O)O[C@H]2C=C(C)[C@H]3CC[C@@](C)(O)[C@@H]3[C@@H](OC(C)=O)[C@H]12`, 17.1 µM.

With `C=C1C(=O)O[C@H]2C[C@@H](C)[C@@H]3CCC(=O)[C@@]3(C)[C@@H](OC(C)=O)[C@H]12` [ERGOLIDE], the IC50 came out at 3.9 µM.

Regarding `C=C1C(=O)O[C@@H]2CC(C)=C3[C@@H](OC(C)=O)C[C@@](C)(O)[C@@H]3C[C@H]12` [INUCHINENOLIDE B], the IC50 amounted to 9.9 µM. `C=C1C(=O)O[C@H]2C[C@@H](C)[C@@H]3CCC(=O)[C@@]3(C)C[C@H]12` [GRAVEOLIDE]: the IC50 came to 9.2 µM. On to `C=C1C(=O)O[C@H]2CC(=C)[C@H]3CC[C@@](C)(O)[C@@H]3C[C@H]12` [INUVISCOLIDE], for which the 50% inhibitory concentration (IC50) came to 21.9 µM. As to `C=C1C(=O)O[C@@H]2C[C@H](C)[C@@H]3[C@@H](O)CC(=O)[C@@]3(C)C[C@H]12` [BURRODIN], the IC50 is 9.5 µM. With `C[C@@H]1C[C@@H]2OC(=O)[C@H](C)[C@H]2[C@H](O)[C@]2(C)C(=O)CC[C@@H]12`, the IC50 amounted to 19.8 µM. With `C=C1C(=O)O[C@H]2C[C@@H](C)[C@@H]3C=CC(=O)[C@@]3(C)[C@@H](OC(C)=O)[C@H]12` [BIGELOVIN], the IC50 was 0.9 µM.

Regarding `C=C1C(=O)O[C@H]2C=C(C)[C@@H]3[C@@H]([C@@H](O)[C@H]12)[C@](C)(O)C[C@@H]3OC(C)=O`, the IC50 came out at 9.2 µM. Turning to `C=C1C(=O)O[C@H]2C[C@@H](C)[C@@H]3[C@H](OCC)CC(=O)[C@@]3(C)[C@@H](O)[C@H]12`, the IC50 turned out to be 3.8 µM.

Regarding `C=C1C(=O)O[C@H]2C[C@@H](COC(C)=O)[C@@H]3CCC(=O)[C@@]3(C)C[C@H]12`, the IC50 came to 6.6 µM. For the compound `C=C1C[C@H]2OC(=O)C(=C)[C@H]2C[C@@H]2[C@@H]1CC[C@@]2(C)O`, the IC50 was 8 µM.

Turning to `C=C1C(=O)O[C@H]2C[C@@H](C)[C@@H]3[C@H](OC)CC(=O)[C@@]3(C)[C@@H](OC(C)=O)[C@H]12`, the IC50 was 2.2 µM.

As for `N=C(N)NN` [PIMAGEDINE], the concentration for half-maximal inhibition (IC50) is 7.9 µM. On to `C=C1C(=O)O[C@H]2C[C@H](C)[C@@H]3C(OC(C)=O)CC(OC(C)=O)[C@@]3(C)[C@@H](O)[C@H]12` (some centres undefined) [INUCHINENOLIDE C], for which the IC50 came out at 0.6 µM. On the same count and under the same terms, as for `C=C1C(=O)O[C@@H]2C[C@H](C)[C@@H]3CCC(=O)[C@@]3(C)C[C@H]12` [CONFERTIN], the figure is 9.8 µM; as for `C=C1C(=O)O[C@H]2C[C@@H](C)[C@@H]3C=CC(=O)[C@@]3(C)[C@@H](O)[C@H]12`, 1.1 µM; as for `C=C1C(=O)O[C@H]2[C@H]1[C@@H](O)C[C@@H](C)[C@@H]1C=CC(=O)[C@]12C`, 3.5 µM. Consider `C[C@@H]1C[C@@H]2OC(=O)[C@@H](C)[C@H]2[C@H](O)[C@]2(C)C(=O)C=C[C@@H]12`, for which the IC50 is 10.5 µM.

The test system of another data set is RAW264.7. Put plainly: Cytotoxicity against mouse RAW264.7 cells after 24 hrs by MTT assay. Type of data set: cell-based. The following applies: raw264.7, 24 h. An outline of the steps:
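RAW264.7 macrophages, cultured and treated alongside the LPS (1 μg/mL, 24 h) NO assay with sample pretreatment of 30 min; viability read by MTT reduction.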
A general note: Tetrazolium assays rely on reduction of a dye to a coloured formazan, in cell work by metabolically active cells.
As for `C=C1C(=O)O[C@H]2C[C@@H](C)[C@@H]3CCC(=O)[C@@]3(C)[C@@H](O)[C@H]12` [CARPESIOLIN], the Activity result was “Non-toxic”.

As to `C=C1C(=O)O[C@H]2C[C@@H](C)[C@@H]3[C@H](OC)CC(=O)[C@@]3(C)[C@@H](O)[C@H]12`, the Activity result is listed as “Non-toxic”. Consider `C=C1C(=O)O[C@H]2C=C(C)[C@H]3CC[C@](C)(O)[C@@H]3C[C@H]12`, for which the Activity result is given as “Non-toxic”.

In the case of `C=C1C(=O)O[C@H]2C[C@@](C)(O)C3=CC[C@](C)(O)[C@@H]3C[C@H]12` [GUAIANOLIDE], the Activity result is recorded as “Non-toxic”. Take `C=C1C(=O)O[C@H]2C[C@@H](C)[C@@H]3C=CC(=O)[C@@]3(C)C[C@H]12` [AROMATICIN]: the Activity result is “Non-toxic”. Regarding `C=C1C(=O)O[C@H]2C[C@@H](C)[C@@H]3[C@@H](OC)CC(=O)[C@@]3(C)[C@@H](OC(C)=O)[C@H]12`, the Activity entry is given as “Non-toxic”. As to `C=C1C(=O)O[C@H]2C=C(C)[C@H]3CC[C@@](C)(O)[C@@H]3[C@@H](OC(C)=O)[C@H]12`, the Activity result was “Non-toxic”. The same measure, in the same setting: the result for `C=C1C(=O)O[C@H]2C[C@@H](C)[C@@H]3CCC(=O)[C@@]3(C)[C@@H](OC(C)=O)[C@H]12` [ERGOLIDE] reads “Non-toxic”; that for `C=C1C(=O)O[C@@H]2CC(C)=C3[C@@H](OC(C)=O)C[C@@](C)(O)[C@@H]3C[C@H]12` [INUCHINENOLIDE B], “Non-toxic”. On the same count and under the same terms, the result for `C=C1C(=O)O[C@H]2C[C@@H](C)[C@@H]3CCC(=O)[C@@]3(C)C[C@H]12` [GRAVEOLIDE] reads “Non-toxic”; that for `C=C1C(=O)O[C@H]2CC(=C)[C@H]3CC[C@@](C)(O)[C@@H]3C[C@H]12` [INUVISCOLIDE], “Non-toxic”. Same read-out and setting: as for `C=C1C(=O)O[C@@H]2C[C@H](C)[C@@H]3[C@@H](O)CC(=O)[C@@]3(C)C[C@H]12` [BURRODIN], the entry is “Non-toxic”; as for `C[C@@H]1C[C@@H]2OC(=O)[C@H](C)[C@H]2[C@H](O)[C@]2(C)C(=O)CC[C@@H]12`, “Non-toxic”. Consider `C=C1C(=O)O[C@H]2C[C@@H](C)[C@@H]3C=CC(=O)[C@@]3(C)[C@@H](OC(C)=O)[C@H]12` [BIGELOVIN], for which the Activity result is “Non-toxic”. With `C=C1C(=O)O[C@H]2C=C(C)[C@@H]3[C@@H]([C@@H](O)[C@H]12)[C@](C)(O)C[C@@H]3OC(C)=O`, the Activity result is recorded as “Non-toxic”.

In the case of `C=C1C(=O)O[C@H]2C[C@@H](C)[C@@H]3[C@H](OCC)CC(=O)[C@@]3(C)[C@@H](O)[C@H]12`, the Activity result is listed as “Non-toxic”. On the same count and under the same terms, as for `C=C1C(=O)O[C@H]2C[C@@H](COC(C)=O)[C@@H]3CCC(=O)[C@@]3(C)C[C@H]12`, the entry is “Non-toxic”. With `C=C1C[C@H]2OC(=O)C(=C)[C@H]2C[C@@H]2[C@@H]1CC[C@@]2(C)O`, the Activity result is listed as “Non-toxic”. As for `C=C1C(=O)O[C@H]2C[C@@H](C)[C@@H]3[C@H](OC)CC(=O)[C@@]3(C)[C@@H](OC(C)=O)[C@H]12`, the Activity entry is reported as “Non-toxic”. Turning to `C=C1C(=O)O[C@H]2C[C@H](C)[C@@H]3C(OC(C)=O)CC(OC(C)=O)[C@@]3(C)[C@@H](O)[C@H]12` (some centres undefined) [INUCHINENOLIDE C], the Activity entry is “Non-toxic”. On the same count and under the same terms, the result for `C=C1C(=O)O[C@@H]2C[C@H](C)[C@@H]3CCC(=O)[C@@]3(C)C[C@H]12` [CONFERTIN] reads “Non-toxic”; that for `C=C1C(=O)O[C@H]2C[C@@H](C)[C@@H]3C=CC(=O)[C@@]3(C)[C@@H](O)[C@H]12`, “Non-toxic”; that for `C=C1C(=O)O[C@H]2[C@H]1[C@@H](O)C[C@@H](C)[C@@H]1C=CC(=O)[C@]12C`, “Non-toxic”. On to `C[C@@H]1C[C@@H]2OC(=O)[C@@H](C)[C@H]2[C@H](O)[C@]2(C)C(=O)C=C[C@@H]12`, for which the Activity entry is “Non-toxic”.
